Values after ≈ are worked out from the molar mass of the structure shown. Active and inactive are the calls of the source. The calls are words filed in the database; no cut-off is given here.
Tests used:
Rattus norvegicus [1] = test: AUC (0 to 24 hrs) in rat at 1 mg/kg, iv; format: ADME, organism-based, Plasma; parameters: time < 24 hr, dose 1 mg/kg, route intravenous; details: in vivo
In short: (§1)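 Rat PK, intravenous arm of a paired iv/po study. Dosed in 2% Vitamin E TPGS (tocopheryl polyethylene glycol 1000 succinate). Parameters derived from plasma: Cmax, AUC0–24 h, terminal T1/2.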

[2] = Ratio of drug level in brain to plasma of rat at 1 mg/kg, iv; format: ADME, organism-based; parameters: dose 1 mg/kg, route intravenous; details: read-out: BPR
In short: (§2)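 Rat pharmacokinetics: compounds given iv (1 or 3 mg/kg) and po (5 or 10 mg/kg) in 2% Vitamin E TPGS (tocopheryl polyethylene glycol 1000 succinate). Plasma sampled over 24 h for Cmax, Tmax, AUC0–24 h, T1/2, clearance, Vss and oral bioavailability. Brain to plasma ratio also measured.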

Rattus norvegicus [3] = test: Oral bioavailability in rat at 10 mg/kg; format: ADME, organism-based; details: in vivo; in short: as §2
[4] = target: Adenosine receptor A3 (Homo sapiens) (UniProt P0DMS8); test: Inhibition of adenosine A3 receptor at 4 uM
In short: (§3)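 Single-concentration screen within a 69-target selectivity panel. The test concentration was 4 μM, a level set by the compound's limited aqueous solubility.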

[5] = target: Type-2 angiotensin II receptor (Homo sapiens) (UniProt P50052); test: Inhibition of angiotensin AT2 receptor at 4 uM; in short: as §3
[6] = target: Platelet-activating factor receptor (Homo sapiens) (UniProt P25105); test: Inhibition of Platelet activating factor receptor at 4 uM; in short: as §3
[7] = Clearance in rat at 10 mg/kg, po; format: ADME, organism-based; parameters: dose 10 mg/kg, route oral; details: in vivo
[8] = Inhibition of NMDA receptor at 4 uM
In short: (§4)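 Selectivity panel of 69 targets, test compound at 4 μM, a level set by aqueous solubility limits; percent inhibition recorded per target.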

Rattus norvegicus [9] = test: Ex vivo CRF-1 receptor occupancy in po dosed rat cortical homogenate assessed as inhibition of [I125]-sauvagine binding pretreated for 3 hrs; format: functional, organism-based
In short: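 Rats dosed orally at 1, 3 and 10 mg/kg; cortex taken at 3 h for ex vivo binding. Specific [125I]-sauvagine binding compared with vehicle-treated rats to give ex vivo ID50.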

[10] = target: Adenosine receptor A1 (Homo sapiens) (UniProt P30542); test: Inhibition of adenosine A1 receptor at 4 uM; in short: as §3
[11] = Inhibition of DHP calcium channel at 4 uM; in short: as §4
Rattus norvegicus [12] = test: Toxicity in Sprague-Dawley rat assessed as effect on horizontal movement at 30 mg/kg, po measured after 3 hrs for 1 hr; format: organism-based; parameters: dose 30 mg/kg, route oral; details: in vivo
In short: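 Rats not habituated to the test environment, dosed orally at 3, 10 and 30 mg/kg. Spontaneous locomotor activity recorded after dosing: horizontal activity as movement time, plus vertical activity (rearing). Test run to exclude sedation.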

Rattus norvegicus [13] = species: Rattus norvegicus; test: Metabolic stability in rat assessed as demethylation of one or both methoxy group; format: ADME, organism-based; details: in vivo
[14] = Half life in rat at 1 mg/kg, iv; format: ADME, organism-based; parameters: dose 1 mg/kg, route intravenous; details: in vivo; in short: as §1
[15] = Cmax in rat at 10 mg/kg, po; format: ADME, organism-based; parameters: dose 10 mg/kg, route oral; details: in vivo
[16] = target: Vasoactive intestinal polypeptide receptor 1 (Homo sapiens) (UniProt P32241); test: Inhibition of VPAC1 receptor at 4 uM; in short: as §3
[17] = target: 5-hydroxytryptamine receptor 6 (Homo sapiens) (UniProt P50406); test: Inhibition of Serotonin 5HT6 receptor at 4 uM; in short: as §3
Rattus norvegicus [18] = test: Antihyperlocomotion activity in Wistar rat assessed as decrease in CRF-induced hyperlocomotion at 30 mg/kg, po administered 3 hrs before CRF challenge measured after 1 hr; format: functional, organism-based; parameters: dose 30 mg/kg
In short: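 Rats received 0.3 μg CRF intracerebroventricularly, with oral pretreatment 3 h before in vehicle TPGS. Readout was movement time (locomotor activity), compared against TPGS/CRF controls.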

[19] = target: Corticotropin-releasing factor receptor 1 (Homo sapiens) (UniProt P34998); details: IMR-32, 10 uM
[20] = Inhibition of Sigma opiate receptor at 4 uM; in short: as §3
[21] = target: Beta-1 adrenergic receptor (Homo sapiens) (UniProt P08588); test: Inhibition of adrenergic beta 1 receptor at 4 uM; in short: as §3
Chain of Beta-1 adrenergic receptor (Homo sapiens) (P08588 whole entry, looked up): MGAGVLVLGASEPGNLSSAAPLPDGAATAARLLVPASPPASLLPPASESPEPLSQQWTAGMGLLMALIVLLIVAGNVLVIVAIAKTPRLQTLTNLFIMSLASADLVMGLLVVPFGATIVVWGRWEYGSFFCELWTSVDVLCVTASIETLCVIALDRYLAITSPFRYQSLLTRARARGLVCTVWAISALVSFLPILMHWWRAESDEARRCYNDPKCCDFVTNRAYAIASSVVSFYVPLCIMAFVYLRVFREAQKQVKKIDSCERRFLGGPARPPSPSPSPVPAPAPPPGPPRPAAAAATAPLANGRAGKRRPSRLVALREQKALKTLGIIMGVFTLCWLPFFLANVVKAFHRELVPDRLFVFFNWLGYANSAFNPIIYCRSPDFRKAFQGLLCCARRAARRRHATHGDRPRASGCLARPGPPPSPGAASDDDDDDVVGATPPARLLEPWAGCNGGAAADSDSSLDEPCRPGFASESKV

Chain of Type-2 angiotensin II receptor (Homo sapiens) (P50052 whole entry): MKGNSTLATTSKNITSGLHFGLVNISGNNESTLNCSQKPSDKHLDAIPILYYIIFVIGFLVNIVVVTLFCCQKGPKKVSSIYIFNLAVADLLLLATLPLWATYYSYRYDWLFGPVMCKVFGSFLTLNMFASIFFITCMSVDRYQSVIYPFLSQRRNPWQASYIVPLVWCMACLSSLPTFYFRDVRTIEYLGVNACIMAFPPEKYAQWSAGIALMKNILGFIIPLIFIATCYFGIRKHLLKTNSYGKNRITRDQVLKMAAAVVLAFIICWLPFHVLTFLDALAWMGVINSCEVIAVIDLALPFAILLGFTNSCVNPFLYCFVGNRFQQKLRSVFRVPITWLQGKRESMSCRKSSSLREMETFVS
Chain of Adenosine receptor A1 (Homo sapiens) (P30542 whole entry): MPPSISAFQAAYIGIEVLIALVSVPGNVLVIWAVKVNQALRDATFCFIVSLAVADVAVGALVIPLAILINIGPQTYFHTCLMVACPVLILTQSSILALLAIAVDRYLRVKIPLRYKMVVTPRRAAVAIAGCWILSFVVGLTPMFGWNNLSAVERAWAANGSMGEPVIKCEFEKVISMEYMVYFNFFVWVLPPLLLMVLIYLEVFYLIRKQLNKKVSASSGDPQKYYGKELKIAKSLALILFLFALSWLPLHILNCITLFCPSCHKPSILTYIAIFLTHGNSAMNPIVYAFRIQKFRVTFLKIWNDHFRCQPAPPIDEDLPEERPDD
Chain of Vasoactive intestinal polypeptide receptor 1 (Homo sapiens) (P32241 whole entry): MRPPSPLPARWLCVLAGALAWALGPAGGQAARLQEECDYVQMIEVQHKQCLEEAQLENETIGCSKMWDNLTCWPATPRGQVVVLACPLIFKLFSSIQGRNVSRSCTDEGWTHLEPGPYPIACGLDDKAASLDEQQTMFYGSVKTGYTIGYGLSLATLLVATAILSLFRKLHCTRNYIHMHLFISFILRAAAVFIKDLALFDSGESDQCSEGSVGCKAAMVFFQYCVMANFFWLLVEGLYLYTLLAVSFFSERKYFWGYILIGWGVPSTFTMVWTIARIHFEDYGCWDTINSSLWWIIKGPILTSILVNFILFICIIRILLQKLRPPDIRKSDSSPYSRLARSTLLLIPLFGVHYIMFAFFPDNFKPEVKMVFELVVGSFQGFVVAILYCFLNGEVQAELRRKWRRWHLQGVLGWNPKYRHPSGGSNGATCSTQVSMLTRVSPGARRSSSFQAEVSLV
Chain of Platelet-activating factor receptor (Homo sapiens) (P25105 whole entry): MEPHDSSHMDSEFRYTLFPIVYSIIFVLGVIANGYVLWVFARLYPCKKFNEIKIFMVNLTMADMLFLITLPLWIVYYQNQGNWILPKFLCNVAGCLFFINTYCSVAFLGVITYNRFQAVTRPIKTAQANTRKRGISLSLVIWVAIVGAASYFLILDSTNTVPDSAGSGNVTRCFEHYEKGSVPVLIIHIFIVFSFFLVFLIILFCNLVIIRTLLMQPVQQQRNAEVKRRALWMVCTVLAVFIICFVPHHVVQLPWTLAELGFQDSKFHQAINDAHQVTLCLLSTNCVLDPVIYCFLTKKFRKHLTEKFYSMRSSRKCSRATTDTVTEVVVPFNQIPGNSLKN
Chain of Corticotropin-releasing factor receptor 1 (Homo sapiens) (P34998 whole entry): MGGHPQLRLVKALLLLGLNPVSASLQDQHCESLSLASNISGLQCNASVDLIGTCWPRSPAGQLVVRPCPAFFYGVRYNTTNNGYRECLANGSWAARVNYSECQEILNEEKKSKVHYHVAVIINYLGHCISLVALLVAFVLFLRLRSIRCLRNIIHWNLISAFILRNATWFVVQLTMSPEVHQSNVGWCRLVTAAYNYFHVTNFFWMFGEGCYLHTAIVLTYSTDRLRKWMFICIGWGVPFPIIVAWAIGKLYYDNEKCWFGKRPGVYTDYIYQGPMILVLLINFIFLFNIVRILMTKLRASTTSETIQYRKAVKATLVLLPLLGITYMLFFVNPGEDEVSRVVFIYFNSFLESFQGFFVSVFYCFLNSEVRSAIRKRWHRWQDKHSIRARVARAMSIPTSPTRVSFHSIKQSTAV
Chain of Adenosine receptor A3 (Homo sapiens) (P0DMS8 whole entry): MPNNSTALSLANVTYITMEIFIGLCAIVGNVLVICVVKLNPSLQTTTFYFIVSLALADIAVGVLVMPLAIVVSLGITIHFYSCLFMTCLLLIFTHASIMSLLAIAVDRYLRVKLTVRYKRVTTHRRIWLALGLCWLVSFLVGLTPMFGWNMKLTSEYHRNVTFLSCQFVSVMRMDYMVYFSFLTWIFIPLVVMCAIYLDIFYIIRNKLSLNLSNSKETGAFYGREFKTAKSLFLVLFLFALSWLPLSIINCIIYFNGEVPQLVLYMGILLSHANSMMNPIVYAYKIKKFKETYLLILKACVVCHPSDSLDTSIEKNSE
Chain of 5-hydroxytryptamine receptor 6 (Homo sapiens) (P50406 whole entry): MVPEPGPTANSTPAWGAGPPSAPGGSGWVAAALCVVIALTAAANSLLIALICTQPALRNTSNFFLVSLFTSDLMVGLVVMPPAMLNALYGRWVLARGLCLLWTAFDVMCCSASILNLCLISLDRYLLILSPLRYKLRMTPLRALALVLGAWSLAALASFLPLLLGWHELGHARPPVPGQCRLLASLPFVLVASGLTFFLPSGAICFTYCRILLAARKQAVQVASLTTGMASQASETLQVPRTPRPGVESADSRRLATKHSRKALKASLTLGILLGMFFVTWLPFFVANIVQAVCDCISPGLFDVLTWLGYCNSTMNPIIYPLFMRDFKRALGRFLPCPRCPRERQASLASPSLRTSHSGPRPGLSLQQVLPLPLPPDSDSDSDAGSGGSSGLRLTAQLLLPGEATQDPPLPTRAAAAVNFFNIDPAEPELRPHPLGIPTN

## CCC(CC)Nc1nc(C)c(-c2ccc(OC(F)(F)F)cc2OC)nc1OC
Rattus norvegicus [1]
  AUC: 4499 ng·h/mL
[2]
  Kp: 5.4
Rattus norvegicus [3]
  F: 45%
[4]
  inhibition: > 16%
[5]
  inhibition: > 16%
[6]
  inhibition: > 16%
[7]
  CL/F: 12 mL/min/kg
[8]
  inhibition: > 16%
Rattus norvegicus [9]
  IC50: 0.071 µg/mL (≈ 0.178 µM)
Rattus norvegicus [9]; po, read-out: ID50 (the source's name)
  ED50: 2 mg/kg
[10]
  inhibition: > 16%
[11]
  inhibition: > 16%
Rattus norvegicus [12]
  Activity: Non-toxic
Rattus norvegicus [13]
  Stability: Unstable
[14]
  half-life: 8.4 h
[15]
  Cmax: 456 ng/mL
[16]
  inhibition: > 16%
[17]
  inhibition: > 16%
Rattus norvegicus [18]
  Activity: Active
[19]
  inhibition: inactive
[20]
  inhibition: > 16%
[21]
  inhibition: > 16%

From ChEMBL document CHEMBL1806459, “Discovery of N-(1-ethylpropyl)-[3-methoxy-5-(2-methoxy-4-trifluoromethoxyphenyl)-6-methyl-pyrazin-2-yl]amine 59 (NGD 98-2): an orally active corticotropin releasing factor-1 (CRF-1) receptor antagonist” (J Med Chem, 2011)
